How the values were obtained:
Format in all cases: functional
SK-MEL-2 = assay: Growth inhibition of human SK-MEL-2 cells at 10 uM after 48 hrs by coulter counter method; conditions: SK-MEL-2, 48 h, read-out: GI
Method in brief: (§1)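 Single high-dose NCI 60-cell-line panel screen across nine tumor subpanels. Test solutions (0.2 mL) were added in duplicate to wells holding 1.8 mL of culture at 6 × 10⁴ cells/mL. Controls got PBS and DMSO at identical dilutions. Incubation was 48 h at 37 °C in humidified 5% CO₂. Cells were diluted 10-fold in saline, Coulter-counted and dilution-corrected. Results were expressed as percent growth inhibition versus control.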

IGROV-1 = assay: Growth inhibition of human IGROV1 cells at 10 uM after 48 hrs by coulter counter method; conditions: IGROV-1, 48 h, read-out: GI; method in brief: as §1
COLO 205 = assay: Growth inhibition of human COLO205 cells at 10 uM after 48 hrs by coulter counter method; conditions: COLO 205, 48 h, read-out: GI; method in brief: as §1
SN12C = assay: Growth inhibition of human SN12C cells at 10 uM after 48 hrs by coulter counter method; conditions: read-out: GI; method in brief: as §1
K562 = assay: Growth inhibition of human K562 cells at 10 uM after 48 hrs by coulter counter method; conditions: K562, 48 h, read-out: GI; method in brief: as §1
SK-OV-3 = assay: Growth inhibition of human SKOV3 cells at 10 uM after 48 hrs by coulter counter method; conditions: SK-OV-3, 48 h, read-out: GI; method in brief: as §1
UACC-62 = assay: Growth inhibition of human UACC62 cells at 10 uM after 48 hrs by coulter counter method; conditions: UACC-62, 48 h, read-out: GI; method in brief: as §1
SF-539 = assay: Growth inhibition of human SF539 cells at 10 uM after 48 hrs by coulter counter method; conditions: SF-539, 48 h, read-out: GI; method in brief: as §1
SK-MEL-28 = assay: Growth inhibition of human SK-MEL-28 cells at 10 uM after 48 hrs by coulter counter method; conditions: SK-MEL-28, 48 h, read-out: GI; method in brief: as §1
786-0 = assay: Growth inhibition of human 786-0 cells at 10 uM after 48 hrs by coulter counter method; conditions: 786-0, 48 h, read-out: GI; method in brief: as §1
SR = assay: Growth inhibition of human SR cells at 10 uM after 48 hrs by coulter counter method; conditions: read-out: GI; method in brief: as §1
NCI-H522 = assay: Growth inhibition of human NCI-H522 cells at 10 uM after 48 hrs by coulter counter method; conditions: NCI-H522, 48 h, read-out: GI; method in brief: as §1
SNB-75 = assay: Growth inhibition of human SNB75 cells at 10 uM after 48 hrs by coulter counter method; conditions: SNB-75, 48 h, read-out: GI; method in brief: as §1
CCRF-CEM = assay: Growth inhibition of human CCRF-CEM cells at 10 uM after 48 hrs by coulter counter method; conditions: read-out: GI; method in brief: as §1
CAKI-1 = assay: Growth inhibition of human Caki1 cells at 10 uM after 48 hrs by coulter counter method; conditions: CAKI-1, 48 h, read-out: GI; method in brief: as §1
HCT-116 = assay: Growth inhibition of human HCT116 cells at 10 uM after 48 hrs by coulter counter method; conditions: HCT-116, 48 h, read-out: GI; method in brief: as §1
T47D = assay: Growth inhibition of human T47D cells at 10 uM after 48 hrs by coulter counter method; conditions: read-out: GI; method in brief: as §1
PC-3 = assay: Growth inhibition of human PC3 cells at 10 uM after 48 hrs by coulter counter method; conditions: PC-3, 48 h, read-out: GI; method in brief: as §1
NCI-H23 = assay: Growth inhibition of human NCI-H23 cells at 10 uM after 48 hrs by coulter counter method; conditions: NCI-H23, 48 h, read-out: GI; method in brief: as §1
MCF7 = assay: Growth inhibition of human MCF7 cells at 10 uM after 48 hrs by coulter counter method; conditions: MCF7, 48 h, read-out: GI; method in brief: as §1
M14 = assay: Growth inhibition of human M14 cells at 10 uM after 48 hrs by coulter counter method; conditions: M14, 48 h, read-out: GI; method in brief: as §1
KM12 = assay: Growth inhibition of human KM12 cells at 10 uM after 48 hrs by coulter counter method; conditions: KM12, 48 h, read-out: GI; method in brief: as §1
U-251 = assay: Growth inhibition of human U251 cells at 10 uM after 48 hrs by coulter counter method; conditions: U-251, 48 h, read-out: GI; method in brief: as §1
UO-31 = assay: Growth inhibition of human UO31 cells at 10 uM after 48 hrs by coulter counter method; conditions: UO-31, 48 h, read-out: GI; method in brief: as §1
HOP-92 = assay: Growth inhibition of human HOP92 cells at 10 uM after 48 hrs by coulter counter method; conditions: HOP-92, 48 h, read-out: GI; method in brief: as §1
MDA-MB-231 = assay: Growth inhibition of human MDA-MB-231 cells at 10 uM after 48 hrs by coulter counter method; conditions: MDA-MB-231, 48 h, read-out: GI; method in brief: as §1
OVCAR-4 = assay: Growth inhibition of human OVCAR4 cells at 10 uM after 48 hrs by coulter counter method; conditions: OVCAR-4, 48 h, read-out: GI; method in brief: as §1
OVCAR-8 = assay: Growth inhibition of human OVCAR8 cells at 10 uM after 48 hrs by coulter counter method; conditions: OVCAR-8, 48 h, read-out: GI; method in brief: as §1
[1] = Growth inhibition of human Hs 578T cells at 10 uM after 48 hrs by coulter counter method; conditions: read-out: GI; method in brief: as §1
NCI-H226 = assay: Growth inhibition of human NCI-H226 cells at 10 uM after 48 hrs by coulter counter method; conditions: NCI-H226, 48 h, read-out: GI; method in brief: as §1
MDA-MB-468 = assay: Growth inhibition of human MDA-MB-468 cells at 10 uM after 48 hrs by coulter counter method; conditions: MDA-MB-468, 48 h, read-out: GI; method in brief: as §1
SF-268 = assay: Growth inhibition of human SF268 cells at 10 uM after 48 hrs by coulter counter method; conditions: SF-268, 48 h, read-out: GI; method in brief: as §1
MOLT-4 = assay: Growth inhibition of human MOLT4 cells at 10 uM after 48 hrs by coulter counter method; conditions: MOLT-4, 48 h, read-out: GI; method in brief: as §1
A549 = assay: Growth inhibition of human A549 cells at 10 uM after 48 hrs by coulter counter method; conditions: A549, 48 h, read-out: GI; method in brief: as §1
HL-60(TB) = assay: Growth inhibition of human HL-60(TB) cells at 10 uM after 48 hrs by coulter counter method; conditions: HL-60, 48 h, read-out: GI
Method in brief: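 Part of the NCI 60-cell-line single-high-dose panel. Cells were seeded at 6 × 10⁴ cells/mL with test solution in duplicate wells, alongside PBS/DMSO controls at identical dilutions. Plates were held 48 h at 37 °C in a humidified 5% CO₂ incubator. Cells were then diluted 10-fold in saline and counted by Coulter counter, with counts corrected for dilution. Results are percent growth of treated cells, reported as GI %.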

Compound | inhibition of growth at 10 µM (SK-MEL-2) [%] | inhibition of growth at 10 µM (IGROV-1) [%] | inhibition of growth at 10 µM (COLO 205) [%] | inhibition of growth at 10 µM (SN12C) [%] | inhibition of growth at 10 µM (SK-OV-3) [%] | inhibition of growth at 10 µM (UACC-62) [%] | inhibition of growth at 10 µM (SF-539) [%] | inhibition of growth at 10 µM (SK-MEL-28) [%] | inhibition of growth at 10 µM (786-0) [%] | inhibition of growth at 10 µM (SR) [%] | inhibition of growth at 10 µM (NCI-H522) [%] | inhibition of growth at 10 µM (SNB-75) [%] | inhibition of growth at 10 µM (CCRF-CEM) [%] | inhibition of growth at 10 µM (HCT-116) [%] | inhibition of growth at 10 µM (T47D) [%] | inhibition of growth at 10 µM (PC-3) [%] | inhibition of growth at 10 µM (NCI-H23) [%] | inhibition of growth at 10 µM (MCF7) [%] | inhibition of growth at 10 µM (M14) [%] | inhibition of growth at 10 µM (KM12) [%] | other results
CCn1c(SC)nc2ccccc2c1=O | 30 | 30 | 30 | 30 | 30 | 30 | 30 | 30 | 30 | 30 | 30 | 30 | 49.5 | 30 | 30 | 30 | 30 | 30 | 30 | 30 | inhibition of growth at 10 µM (K562): 30%; inhibition of growth at 10 µM (CAKI-1): 42.9%; inhibition of growth at 10 µM (U-251): 30%; inhibition of growth at 10 µM (UO-31): 30%; inhibition of growth at 10 µM (HOP-92): 60.8%; inhibition of growth at 10 µM (MDA-MB-231): 30%; inhibition of growth at 10 µM (OVCAR-4): 30%; inhibition of growth at 10 µM (OVCAR-8): 30%; inhibition of growth at 10 µM [1]: 30%; inhibition of growth at 10 µM (NCI-H226): 30%; inhibition of growth at 10 µM (MDA-MB-468): 30%; inhibition of growth at 10 µM (SF-268): 30%; inhibition of growth at 10 µM (MOLT-4): 30%; inhibition of growth at 10 µM (A549): 30%; inhibition of growth at 10 µM (HL-60(TB)): 34.8%
COc1ccc(C(=O)CSc2nc3ccccc3c(=O)n2-c2ccc(OC)cc2)cc1 | 30 | 30 | 30 | 30 | 30 | 30 | 30 | 30 | 30 | 34.9 | < 30 | 30 | 70.3 | 30 | 30 | 30 | 30 | 30 | 30 | 30 | inhibition of growth at 10 µM (U-251): 30%; inhibition of growth at 10 µM (UO-31): 30.3%; inhibition of growth at 10 µM (HOP-92): 30%; inhibition of growth at 10 µM (MDA-MB-231): 30%; inhibition of growth at 10 µM (OVCAR-4): 30%; inhibition of growth at 10 µM (OVCAR-8): 30%; inhibition of growth at 10 µM [1]: 30%; inhibition of growth at 10 µM (NCI-H226): 30%; inhibition of growth at 10 µM (MDA-MB-468): 30.8%; inhibition of growth at 10 µM (SF-268): 30%; inhibition of growth at 10 µM (MOLT-4): 49.4%; inhibition of growth at 10 µM (A549): 30.8%; inhibition of growth at 10 µM (HL-60(TB)): 43%
O=c1c2ccccc2nc(Nc2nnc(-c3ccc(Cl)cc3)s2)n1-c1ccccc1 | 30 | 65.9 | 30 | 30 | 30 | 30 | 30 | 30 | 30 | 30 | 31.9 | 30 | 30 | 30 | 30 | 30 | 30 | 30 | 30 | 30 | inhibition of growth at 10 µM (K562): 30%; inhibition of growth at 10 µM (CAKI-1): 30%; inhibition of growth at 10 µM (U-251): 30%; inhibition of growth at 10 µM (UO-31): 30%; inhibition of growth at 10 µM (HOP-92): 30%; inhibition of growth at 10 µM (MDA-MB-231): 30%; inhibition of growth at 10 µM (OVCAR-4): 30%; inhibition of growth at 10 µM (OVCAR-8): 30%; inhibition of growth at 10 µM [1]: 30%; inhibition of growth at 10 µM (NCI-H226): 30%; inhibition of growth at 10 µM (MDA-MB-468): 30%; inhibition of growth at 10 µM (SF-268): 30%; inhibition of growth at 10 µM (MOLT-4): 30%; inhibition of growth at 10 µM (A549): 30%; inhibition of growth at 10 µM (HL-60(TB)): 30%

From ChEMBL document CHEMBL1629431, “Synthesis and antitumor activity of some 2, 3-disubstituted quinazolin-4(3H)-ones and 4, 6- disubstituted- 1, 2, 3, 4-tetrahydroquinazolin-2H-ones” (2010)
